# Results from different studies.
SMILES,target or system,test,system,setting,endpoint,result
CCCCNc1ccnc(Nc2cccc(-c3cccnc3)c2)n1,BJ,"cell growth or viability, ATP luminescence",,72 h,EC50,> 17 µM
Cc1ccc(-c2nc3ccccc3s2)cc1NC(=O)c1cc([N+](=O)[O-])c(NC2CCN(C)CC2)cc1Cl,BJ,"cell growth or viability, ATP luminescence",,,EC50,> 9.2 µM
CCN1CCN(c2cc3c(cc2F)c(=O)c(C(=O)O)cn3C2CC2)CC1,Salmonella enterica,microbial growth,"F98, TYPHIMURIUM","20 h, pH 7",MIC,0.0313 µg/mL
O=c1cc(-c2ccc(O)cc2)oc2cc(O)cc(O)c12,Helicobacter pylori,"microbial growth, broth dilution",,3.9 µg/mL,inhibition,100%
CC1(C)S[C@@H]2[C@H](NC(=O)[C@H](N)c3ccccc3)C(=O)N2[C@H]1C(=O)O,Salmonella enterica,microbial growth,"F98, TYPHIMURIUM","20 h, pH 7.2",MIC,2 µg/mL
COC(=O)c1cccc(-c2cccc(Nc3nccc(NC(C)C)n3)c2)c1,BJ,"cell growth or viability, ATP luminescence",,72 h,EC50,13.2 µM
CO/N=C(\C(=O)N[C@@H]1C(=O)N2C(C(=O)O)=C(CSc3nc(=O)c(=O)[nH]n3C)CS[C@H]12)c1csc(N)n1,Salmonella enterica,microbial growth,"F98, TYPHIMURIUM","20 h, pH 7",MIC,0.125 µg/mL
CONc1ccnc(Nc2cccc(-c3cccnc3)c2)n1,BJ,"cell growth or viability, ATP luminescence",,72 h,EC50,> 12 µM
O=C(O)c1ccc(O)cc1,Helicobacter pylori,"microbial growth, broth dilution",,62.5 µg/mL,inhibition,100%
c1ccc(-c2cccc(Nc3nccc(NC4CCCCC4)n3)c2)cc1,BJ,"cell growth or viability, ATP luminescence",,72 h,EC50,> 5 µM
O=c1cc(-c2ccc(O)c(O)c2)oc2cc(O)cc(O)c12,Helicobacter pylori,"microbial growth, broth dilution",,1.95 µg/mL,inhibition,89.3%
CN(C)[C@@H]1C(O)=C(C(N)=O)C(=O)[C@@]2(O)C(O)=C3C(=O)c4c(O)cccc4[C@@](C)(O)[C@H]3C[C@@H]12,Salmonella enterica,microbial growth,,"20 h, pH 5.5",MIC,1 µg/mL
